From ChEMBL document CHEMBL1781874, “Cytotoxic triterpenoids from the stems of Microtropis japonica” (J Nat Prod, 2009)
Values after ≈ are worked out from the molar mass of the structure shown. Active and inactive are the calls of the source. The rule behind the calls is not given here.

Tests used:
[1] = tested on: HL-60; test: Cytotoxicity against human HL60 cells after 24 hrs by MTT assay; assay type: functional, cell-based; details: HL-60, 24 h
Procedure, shortened: (§1)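 MTT viability read-out on human cancer cell lines (Ca9-22 gingival, HL60 leukemia, HepG2 hepatoma), run to a previously published protocol.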

[2] = tested on: HepG2; test: Cytotoxicity against human HepG2 cells after 24 hrs by MTT assay; assay type: functional, cell-based; details: HepG2, 24 h; procedure, shortened: as §1
[3] = tested on: HL-60; test: Effect on Bcl2 expression in human HL60 cells by Western blotting analysis; assay type: functional, cell-based
Procedure, shortened: (§2)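 Cells lysed for 30 min in RIPA buffer (PBS, 1% NP-40, 0.5% deoxycholate, 0.1% SDS, 1 mM orthovanadate, 100 μg/mL PMSF, 30 μg/mL aprotinin), then spun at 20000g for 30 min. Supernatant protein quantified by Bio-Rad assay. Equal protein run on 7.5, 10 or 12% SDS-PAGE, transferred to PVDF, blocked 1 h in 5% nonfat milk in TBST.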

[4] = target: Histone deacetylase 5 (Homo sapiens) (UniProt Q9UQL6); test: Inhibition of HDAC5 in human HL60 cells at 5 to 20 ug/ml after 24 hrs by Western blotting analysis; assay type: cell-based; details: HL-60; procedure, shortened: as §2
[5] = target: Histone deacetylase 1 (Homo sapiens) (UniProt Q13547); test: Inhibition of HDAC1 in human HL60 cells at 5 to 20 ug/ml after 24 hrs by Western blotting analysis; assay type: cell-based; details: HL-60; procedure, shortened: as §2
[6] = target: Histone deacetylase (Homo sapiens) (UniProt Q13547+O15379+Q9UBN7+Q92769+Q9UQL6+Q8WUI4+Q9BY41+Q96DB2+P56524+Q9UKV0+Q969S8); details: HL-60, at 20 µg/mL
[7] = target: Histone deacetylase 3 (Homo sapiens) (UniProt O15379); test: Inhibition of HDAC3 in human HL60 cells at 5 to 20 ug/ml after 24 hrs by Western blotting analysis; assay type: cell-based; details: HL-60; procedure, shortened: as §2
[8] = target: T1, Protein deacetylase HDAC6 (Homo sapiens) (UniProt Q9UBN7); test: Inhibition of HDAC6 in human HL60 cells at 5 to 20 ug/ml after 24 hrs by Western blotting analysis; assay type: cell-based; details: HL-60; procedure, shortened: as §2
T1 sequence (whole entry): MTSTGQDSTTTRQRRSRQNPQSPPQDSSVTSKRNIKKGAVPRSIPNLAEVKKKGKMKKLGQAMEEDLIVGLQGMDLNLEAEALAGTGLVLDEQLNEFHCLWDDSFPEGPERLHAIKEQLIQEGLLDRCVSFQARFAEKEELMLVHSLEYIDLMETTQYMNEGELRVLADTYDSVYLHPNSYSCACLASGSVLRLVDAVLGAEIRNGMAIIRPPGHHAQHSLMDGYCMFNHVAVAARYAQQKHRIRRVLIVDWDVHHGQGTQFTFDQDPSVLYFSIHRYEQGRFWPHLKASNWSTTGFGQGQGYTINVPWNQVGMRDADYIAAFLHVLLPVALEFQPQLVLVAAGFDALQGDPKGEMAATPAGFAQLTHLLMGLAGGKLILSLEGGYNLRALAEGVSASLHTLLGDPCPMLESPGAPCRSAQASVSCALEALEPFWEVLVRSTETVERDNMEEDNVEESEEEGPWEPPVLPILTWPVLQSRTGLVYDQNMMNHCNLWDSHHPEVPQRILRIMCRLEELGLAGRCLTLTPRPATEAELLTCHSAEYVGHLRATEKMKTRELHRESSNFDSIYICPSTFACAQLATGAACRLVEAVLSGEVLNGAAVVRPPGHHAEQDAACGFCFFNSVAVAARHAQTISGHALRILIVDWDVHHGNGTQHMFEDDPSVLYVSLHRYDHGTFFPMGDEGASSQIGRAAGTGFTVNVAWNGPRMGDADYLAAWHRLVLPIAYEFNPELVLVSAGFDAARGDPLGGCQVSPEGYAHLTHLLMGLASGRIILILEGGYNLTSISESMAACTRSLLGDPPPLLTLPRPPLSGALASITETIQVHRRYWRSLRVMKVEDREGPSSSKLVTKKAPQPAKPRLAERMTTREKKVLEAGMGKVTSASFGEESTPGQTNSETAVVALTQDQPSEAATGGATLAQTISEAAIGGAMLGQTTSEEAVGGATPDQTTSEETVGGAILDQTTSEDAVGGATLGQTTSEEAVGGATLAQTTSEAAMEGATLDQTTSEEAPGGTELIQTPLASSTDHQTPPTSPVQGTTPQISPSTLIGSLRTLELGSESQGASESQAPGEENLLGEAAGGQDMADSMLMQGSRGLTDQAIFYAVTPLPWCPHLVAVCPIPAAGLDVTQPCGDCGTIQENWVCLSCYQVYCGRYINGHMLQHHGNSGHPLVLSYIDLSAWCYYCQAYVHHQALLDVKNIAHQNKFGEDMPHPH

[9] = tested on: HL-60; test: Induction of apoptosis in human HL60 cells assessed as PARP cleavage by Western blotting analysis; assay type: functional, cell-based; procedure, shortened: as §2
[10] = target: Histone deacetylase 4 (Homo sapiens) (UniProt P56524); test: Inhibition of HDAC4 in human HL60 cells at 5 to 20 ug/ml after 24 hrs by Western blotting analysis; assay type: cell-based; details: HL-60; procedure, shortened: as §2
[11] = tested on: Ca9-22; test: Cytotoxicity against human Ca9-22 cells after 24 hrs by MTT assay; assay type: functional, cell-based; details: Ca9-22, 24 h; procedure, shortened: as §1
[12] = tested on: HL-60; test: Induction of apoptosis in human HL60 cells assessed as increase in Bax expression by Western blotting analysis; assay type: functional, cell-based; procedure, shortened: as §2

Histone deacetylase 4 (Homo sapiens), sequence (P56524 whole entry): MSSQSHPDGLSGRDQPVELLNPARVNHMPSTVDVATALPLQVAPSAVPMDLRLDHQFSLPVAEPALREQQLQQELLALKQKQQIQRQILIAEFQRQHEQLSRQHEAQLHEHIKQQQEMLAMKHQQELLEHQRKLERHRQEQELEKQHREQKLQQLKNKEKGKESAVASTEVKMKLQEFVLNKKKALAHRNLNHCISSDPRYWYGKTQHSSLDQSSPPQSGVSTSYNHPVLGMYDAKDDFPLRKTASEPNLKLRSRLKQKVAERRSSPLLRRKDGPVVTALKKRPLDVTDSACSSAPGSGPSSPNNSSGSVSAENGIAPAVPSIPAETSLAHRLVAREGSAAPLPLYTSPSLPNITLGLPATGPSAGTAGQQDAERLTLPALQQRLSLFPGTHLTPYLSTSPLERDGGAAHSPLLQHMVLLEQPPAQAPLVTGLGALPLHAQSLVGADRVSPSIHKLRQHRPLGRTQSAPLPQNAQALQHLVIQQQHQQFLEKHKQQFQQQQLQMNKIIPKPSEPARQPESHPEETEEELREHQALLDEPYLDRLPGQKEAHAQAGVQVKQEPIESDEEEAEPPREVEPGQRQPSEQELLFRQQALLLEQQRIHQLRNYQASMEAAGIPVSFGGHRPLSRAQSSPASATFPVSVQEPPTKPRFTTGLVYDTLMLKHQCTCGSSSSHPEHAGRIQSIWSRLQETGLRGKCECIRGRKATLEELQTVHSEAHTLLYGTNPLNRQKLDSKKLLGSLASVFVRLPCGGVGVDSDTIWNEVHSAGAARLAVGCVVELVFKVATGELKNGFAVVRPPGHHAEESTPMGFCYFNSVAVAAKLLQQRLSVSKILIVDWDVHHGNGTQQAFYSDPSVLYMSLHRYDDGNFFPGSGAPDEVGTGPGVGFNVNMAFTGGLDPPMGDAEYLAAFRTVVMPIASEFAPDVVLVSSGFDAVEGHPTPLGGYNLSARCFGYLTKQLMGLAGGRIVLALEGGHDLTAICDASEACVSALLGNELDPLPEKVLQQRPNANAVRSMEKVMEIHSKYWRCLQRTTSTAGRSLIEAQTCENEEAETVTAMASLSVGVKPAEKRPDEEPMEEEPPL
Histone deacetylase 5 (Homo sapiens), sequence (Q9UQL6 whole entry): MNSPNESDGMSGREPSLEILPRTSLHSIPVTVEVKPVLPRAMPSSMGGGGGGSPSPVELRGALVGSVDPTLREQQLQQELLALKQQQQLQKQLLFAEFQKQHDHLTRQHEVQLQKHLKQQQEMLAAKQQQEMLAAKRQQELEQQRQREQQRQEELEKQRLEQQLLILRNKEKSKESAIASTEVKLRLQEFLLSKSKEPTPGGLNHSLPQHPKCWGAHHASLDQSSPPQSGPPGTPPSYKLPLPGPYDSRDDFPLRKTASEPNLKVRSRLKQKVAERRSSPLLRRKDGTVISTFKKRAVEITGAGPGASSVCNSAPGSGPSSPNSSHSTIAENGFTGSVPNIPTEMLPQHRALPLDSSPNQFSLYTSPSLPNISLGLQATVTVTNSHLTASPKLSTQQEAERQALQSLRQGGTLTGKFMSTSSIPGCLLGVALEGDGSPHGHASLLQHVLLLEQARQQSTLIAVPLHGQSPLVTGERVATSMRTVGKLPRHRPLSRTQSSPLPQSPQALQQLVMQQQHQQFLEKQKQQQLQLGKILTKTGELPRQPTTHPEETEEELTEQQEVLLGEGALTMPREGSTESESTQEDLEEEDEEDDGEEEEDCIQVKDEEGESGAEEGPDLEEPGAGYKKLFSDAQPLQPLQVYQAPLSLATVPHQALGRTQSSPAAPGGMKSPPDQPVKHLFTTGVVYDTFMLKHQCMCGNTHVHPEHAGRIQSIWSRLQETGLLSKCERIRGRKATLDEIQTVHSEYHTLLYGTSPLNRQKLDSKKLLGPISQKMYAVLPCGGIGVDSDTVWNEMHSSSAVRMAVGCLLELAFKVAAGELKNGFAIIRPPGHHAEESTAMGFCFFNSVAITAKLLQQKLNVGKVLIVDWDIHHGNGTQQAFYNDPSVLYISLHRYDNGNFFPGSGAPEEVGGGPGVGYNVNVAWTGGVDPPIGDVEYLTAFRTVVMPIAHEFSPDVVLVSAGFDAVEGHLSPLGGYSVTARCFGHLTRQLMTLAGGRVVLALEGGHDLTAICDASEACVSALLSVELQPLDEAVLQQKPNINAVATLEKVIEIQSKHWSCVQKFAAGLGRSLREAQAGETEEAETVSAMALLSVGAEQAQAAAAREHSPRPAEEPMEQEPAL
Histone deacetylase 1 (Homo sapiens), sequence (Q13547 whole entry): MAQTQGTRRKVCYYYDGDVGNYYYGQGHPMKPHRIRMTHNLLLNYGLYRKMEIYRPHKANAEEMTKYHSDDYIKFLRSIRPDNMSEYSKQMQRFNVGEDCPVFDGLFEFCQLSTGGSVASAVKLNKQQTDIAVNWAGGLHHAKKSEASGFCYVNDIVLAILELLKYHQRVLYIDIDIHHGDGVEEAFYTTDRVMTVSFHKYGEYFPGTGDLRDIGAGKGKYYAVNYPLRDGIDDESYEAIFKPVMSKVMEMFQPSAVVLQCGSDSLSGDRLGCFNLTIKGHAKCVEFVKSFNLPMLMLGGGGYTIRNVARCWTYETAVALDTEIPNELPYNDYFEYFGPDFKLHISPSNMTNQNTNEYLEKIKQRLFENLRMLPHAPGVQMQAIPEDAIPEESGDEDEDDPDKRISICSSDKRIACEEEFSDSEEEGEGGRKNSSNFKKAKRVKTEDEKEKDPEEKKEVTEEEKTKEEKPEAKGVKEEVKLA
Histone deacetylase 3 (Homo sapiens), sequence (O15379 whole entry): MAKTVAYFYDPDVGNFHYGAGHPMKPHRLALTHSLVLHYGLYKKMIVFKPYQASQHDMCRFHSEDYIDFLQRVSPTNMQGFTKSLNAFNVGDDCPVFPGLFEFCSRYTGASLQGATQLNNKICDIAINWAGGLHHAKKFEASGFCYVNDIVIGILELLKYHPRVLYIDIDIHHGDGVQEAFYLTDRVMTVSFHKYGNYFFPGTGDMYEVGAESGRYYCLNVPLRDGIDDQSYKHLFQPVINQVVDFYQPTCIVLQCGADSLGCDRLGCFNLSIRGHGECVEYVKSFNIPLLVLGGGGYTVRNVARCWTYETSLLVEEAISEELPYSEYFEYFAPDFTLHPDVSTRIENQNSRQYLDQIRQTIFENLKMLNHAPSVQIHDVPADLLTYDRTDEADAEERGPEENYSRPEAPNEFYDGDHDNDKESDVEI

inhibition [4]	inhibition [5]	inhibition [6]	inhibition [7]	inhibition [8]	inhibition [10]	SMILES	IC50 [1]	IC50 [2]	Activity [3]	Activity [9]	IC50 [11]	Activity [12]
						CO[C@@H]1C(O)=C2[C@@H]3[C@@H](C)[C@H](C)CC[C@]3(C)CC[C@@]2(C)[C@]2(C)CC[C@@H]3[C@](C)(CCC(=O)[C@@]3(C)CO)[C@@H]12	5.1 µg/mL (≈ 10.5 µM)	7.7 µg/mL (≈ 15.8 µM)				
Active	Active	Active	Active	Active	Active	C[C@H]1[C@H](C)CC[C@]2(C(=O)O)CC[C@]3(C)C(=CC[C@@H]4[C@@]5(C)CC[C@H](O)C(C)(C)[C@@H]5CC[C@]43C)[C@H]12 [URSOLIC ACID]	8.7 µg/mL (≈ 19 µM)		inactive	Active	5.9 µg/mL (≈ 12.9 µM)	Active
